According to ChEMBL document CHEMBL1149314, “Synthesis of AZT 5'-triphosphate mimics and their inhibitory effects on HIV-1 reverse transcriptase” (J Med Chem, 2004):

Experiments:
[1] = Inhibition of HIV1 reverse transcriptase; design: species or system Human immunodeficiency virus 1
Outline: (§1)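 HIV reverse transcriptase (type B, 66 kDa subunit) at 2 nM with 1 µg/mL primed poly(A) RNA and 5 µM dTTP, in 50 mM Tris-HCl pH 8.1, 6.5 mM MgCl2, 100 mM NaCl and 10 mM DTT. Compounds were tested up to 500 µM final. Reactions were started with enzyme, run 10 min at 37 °C and stopped with EDTA. DNA was read by PicoGreen fluorescence (ex 480/em 538 nm), with no-enzyme or no-dTTP blanks. Percent inhibition was blank-corrected; Ki came from titration fitted to a competitive model.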

[2] = tested on: Human immunodeficiency virus 1; experiment: Inhibition of HIV1 reverse transcriptase at 0.5 uM; outline: as §1
[3] = tested on: Serum; experiment: (§2) Stability in fetal calf serum at 500 uM at 37 degC; assay type: ADME, cell-free, Bos taurus; details: cattle, serum, 500 µM
Outline: (§3)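 Fetal calf serum at 10% v/v final, with 500 µM nucleotide mimic in 50 mM Tris-HCl pH 7.4 and 0.1 mM MgCl2, at 37 °C. Timed aliquots were quenched in cold methanol, extracted, dried and run on ion-pair reverse-phase HPLC. Half-life came from remaining parent through 48 h, given as >48 h if over 50% remained; unmodified nucleoside triphosphates were positive controls.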

[4] = as §2; assay type: ADME, cell-free, Bos taurus; details: cattle, fetal calf serum; outline: as §3
[5] = Stability in CEM cell extract; assay type: ADME; details: human, CEM (CCRF-CEM) cell extract
Outline: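 Clarified lysate of CEM cells (10^7 cells per 100 µL Tris/glycerol/Triton buffer, freeze-thaw lysed) at 50% v/v, with 500 µM nucleotide mimic in 50 mM Tris-HCl pH 7.4 and 0.1 mM MgCl2, at 37 °C. Samples were taken from 0 to 48 h into cold methanol, dried and analysed by ion-pair reverse-phase HPLC. Half-life came from remaining parent, given as >48 h if over 50% remained intact; unmodified NTPs were controls.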

| Structure (SMILES) | Ki [1] | further results |
| --- | --- | --- |
| CNP(=O)(O)C(F)(F)P(=O)(O)OP(=O)(O)OC[C@@H]1O[C@H](n2cc(C)c(=O)[nH]c2=O)C[C@H]1N=[N+]=[N-] | 124 nM |  |
| Cc1cn([C@@H]2C[C@@H](N=[N+]=[N-])[C@H](COP(=O)(O)OP(=O)(O)C(F)(F)P(=O)(O)Nc3ccccc3)O2)c(=O)[nH]c1=O | 254 nM |  |
| Cc1cn([C@@H]2C[C@@H](N=[N+]=[N-])[C@H](COP(=O)(O)OP(=O)(O)C(F)(F)P(=O)(O)O)O2)c(=O)[nH]c1=O | 41 nM |  |
| COP(=O)(O)C(F)(F)P(=O)(O)OP(=O)(O)OC[C@@H]1O[C@H](n2cc(C)c(=O)[nH]c2=O)C[C@H]1N=[N+]=[N-] | 597 nM |  |
| CCNP(=O)(O)C(F)(F)P(=O)(O)OP(=O)(O)OC[C@@H]1O[C@H](n2cc(C)c(=O)[nH]c2=O)C[C@H]1N=[N+]=[N-] | 415 nM |  |
| Cc1cn([C@@H]2C[C@@H](N=[N+]=[N-])[C@H](COP(=O)(O)OP(=O)(O)C(F)(F)P(=O)(O)Oc3ccccc3)O2)c(=O)[nH]c1=O | 303 nM |  |
| Cc1cn([C@@H]2C[C@@H](N=[N+]=[N-])[C@H](COP(=O)(O)OP(=O)(O)C(F)(F)P(N)(=O)O)O2)c(=O)[nH]c1=O | 234 nM |  |
| Cc1cn([C@@H]2C[C@@H](N=[N+]=[N-])[C@H](COP(=O)(O)C(F)(F)P(=O)(O)OP(=O)(O)c3ccccc3)O2)c(=O)[nH]c1=O |  | inhibition [2]: 11.5% |
| Cc1cn([C@@H]2C[C@@H](N=[N+]=[N-])[C@H](COP(=O)(O)OP(=O)(O)C(F)(F)P(=O)(O)N=[N+]=[N-])O2)c(=O)[nH]c1=O |  | inhibition [2]: 24% |
| Cc1cn([C@@H]2C[C@@H](N=[N+]=[N-])[C@H](COP(=S)(S)OP(=O)(O)C(F)(F)P(=O)(O)O)O2)c(=O)[nH]c1=O (stereo partly drawn) |  | inhibition [2]: 19% |
| BP(=O)(OC[C@@H]1O[C@H](n2cc(C)c(=O)[nH]c2=O)C[C@H]1N=[N+]=[N-])OP(=O)(O)C(Cl)(Cl)P(=O)(O)O (single isomer, unassigned) | 93 nM | t1/2 [3]: 45 h |
| BP(=O)(OC[C@@H]1O[C@H](n2cc(C)c(=O)[nH]c2=O)C[C@H]1N=[N+]=[N-])OP(=O)(O)C(F)P(=O)(O)O (single isomer, unassigned) | 27 nM |  |
| BP(=O)(OC[C@@H]1O[C@H](n2cc(C)c(=O)[nH]c2=O)C[C@H]1N=[N+]=[N-])OP(=O)(O)C(F)(F)P(=O)(O)O (single isomer, unassigned; diastereomer I) | 9.5 nM | half-life at 500 µM [4]: > 48 h; half-life [5]: > 48 h |
| BP(=O)(OC[C@@H]1O[C@H](n2cc(C)c(=O)[nH]c2=O)C[C@H]1N=[N+]=[N-])OP(=O)(O)C(Cl)(Cl)P(=O)(O)O (single isomer, unassigned; diastereomer II) | 74 nM | half-life at 500 µM [4]: > 48 h; half-life [5]: > 48 h |
| BP(=O)(OC[C@@H]1O[C@H](n2cc(C)c(=O)[nH]c2=O)C[C@H]1N=[N+]=[N-])OP(=O)(O)C(F)(F)P(=O)(O)O (single isomer, unassigned; diastereomer II) | 4560 nM |  |
| BP(=O)(OC[C@@H]1O[C@H](n2cc(C)c(=O)[nH]c2=O)C[C@H]1N=[N+]=[N-])OP(=O)(O)C(F)P(=O)(O)O (single isomer, unassigned; diastereomer IV) |  | inhibition [2]: 49% |
| BP(=O)(OC[C@@H]1O[C@H](n2cc(C)c(=O)[nH]c2=O)C[C@H]1N=[N+]=[N-])OP(=O)(O)OP(=O)(O)O (single isomer, unassigned; form 1) | 9.6 nM | t1/2 [3]: 6 h |
| BP(=O)(OC[C@@H]1O[C@H](n2cc(C)c(=O)[nH]c2=O)C[C@H]1N=[N+]=[N-])OP(=O)(O)OP(=O)(O)O (single isomer, unassigned; form 2) |  | half-life at 500 µM [4]: 6 h |
| Nc1ncnc2c1ncn2[C@@H]1O[C@H](COP(=O)(O)OP(=O)(O)OP(=O)(O)O)[C@@H](O)[C@H]1O [ADENOSINE TRIPHOSPHATE] |  | half-life at 500 µM [4]: 2 h |
| Cc1cn([C@H]2C[C@H](O)[C@@H](COP(=O)(O)OP(=O)(O)OP(=O)(O)O)O2)c(=O)[nH]c1=O [DEOXYTHYMIDINE_TRIPHOSPHATE] |  | half-life at 500 µM [4]: 2 h |
| Cc1cn([C@H]2C[C@H](N=[N+]=[N-])[C@@H](COP(=O)(O)OP(=O)(O)OP(=O)(O)O)O2)c(=O)[nH]c1=O [ZIDOVUDINE TRIPHOSPHATE] | 8.4 nM | half-life at 500 µM [4]: 2 h |
